Experimental data from ChEMBL document CHEMBL2040826, “Design, synthesis and antiviral activity of novel pyridazines” (Eur J Med Chem, 2012).

Tests used:
[1] = system: Human immunodeficiency virus; experiment: Antiviral activity against HIV infected in human TZM-bl cells at 10 uM after 48 hrs by measuring luciferase activity by luminometer analysis; assay type: functional; settings: Human immunodeficiency virus 1, TZM-bl
Outline: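 TZM-bl cells seeded at 10⁴ cells/well; samples (from DMSO stocks) added next day, then pseudotyped HIV; final DMSO 2%. Incubated 48 h at 37 °C in humidified CO₂. Steady-glow luciferase substrate added, lysis 20 min in dark, luminescence read. AZT and MK-0518 as positive controls; expressed as percent inhibition.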

Tobacco mosaic virus [2] = experiment: In vitro antiviral activity against TMV at 500 ug/ml; assay type: functional
Tobacco mosaic virus [3] = experiment: In vivo antiviral activity against TMV assessed as curative effect at 500 ug/ml; assay type: functional
[4] = Cytotoxicity against human TZM-bl cells at 10 uM after 48 hrs by MTT assay; assay type: cell-based
Tobacco mosaic virus [5] = experiment: In vivo antiviral activity against TMV assessed as protection effect at 500 ug/ml; assay type: functional
Tobacco mosaic virus [6] = experiment: In vivo antiviral activity against TMV assessed as inactivation effect at 500 ug/ml; assay type: functional

Structure (SMILES)	inhibition at 10 µM [1]	inhibition at 500 µg/mL (Tobacco mosaic virus [2])	Activity (Tobacco mosaic virus [3])	Activity [4]	Activity (Tobacco mosaic virus [5])	Activity (Tobacco mosaic virus [6])
Cc1cn([C@H]2C[C@H](N=[N+]=[N-])[C@@H](CO)O2)c(=O)[nH]c1=O [ZIDOVUDINE]	100%					
Cc1nnc(C(=O)NC(C)(C)c2nc(C(=O)NCc3ccc(F)cc3)c(O)c(=O)n2C)o1 [RALTEGRAVIR POTASSIUM]	95.1%					
O=C(NCc1ccc(F)cc1)c1c(C(F)(F)F)nn(-c2ccc(F)cc2)c(=O)c1NCc1ccc(F)cc1	19.5%	28.5%	34%	Non-toxic	31.3%	30.2%
O=C(NCc1ccc(F)cc1)c1c(C(F)(F)F)nn(Cc2cccs2)c(=O)c1O	-7.5%	0%	14.2%	Non-toxic	0%	0%
O=C(NCc1ccc(F)cc1)c1c(C(F)(F)F)nn(Cc2ccc(F)cc2)c(=O)c1O	29.3%	30%	21.7%	Non-toxic	28.3%	21.4%
COC(=O)c1c(C(F)(F)F)nn(Cc2ccccn2)c(=O)c1O	5.41%	21.3%	9.3%	Non-toxic	16.7%	18.3%
COC(=O)c1c(C(F)(F)F)nn(Cc2cccnc2)c(=O)c1OC	19.5%			Non-toxic		
COC(=O)c1c(C(F)(F)F)nn(CC2CCCO2)c(=O)c1OC (stereo unspecified)	9.3%	13.6%	0%	Non-toxic	10.3%	19.7%
O=C(NCc1ccc(F)cc1)c1c(C(F)(F)F)nn(Cc2cccs2)c(=O)c1NCc1ccc(F)cc1	12.7%	30%	23.6%	Non-toxic	24.7%	19.5%
COC(=O)c1c(C(F)(F)F)nn(Cc2ccco2)c(=O)c1OC	-3.39%	8.5%	7.2%	Non-toxic	0%	0%
Cn1nc(C(F)(F)F)c(C(=O)NCc2ccc(F)cc2)c(NCc2ccc(F)cc2)c1=O	53.5%	8.6%	11.3%	Non-toxic	17.5%	23.9%
O=C(NCc1ccc(F)cc1)c1c(C(F)(F)F)nn(-c2ccc(F)cc2)c(=O)c1O	19.5%	18.6%	17.4%	Non-toxic	15.6%	10.3%
O=C(NCc1ccc(F)cc1)c1c(C(F)(F)F)nn(C/C=C/c2ccccc2)c(=O)c1O	-27.2%	18.4%	10.2%	Non-toxic	12.2%	0%
NC(=O)c1ncn([C@@H]2O[C@H](CO)[C@@H](O)[C@H]2O)n1 [RIBAVIRIN]		38.5%	32.7%		39.6%	34.2%
CC(C)(C)n1nc(C(F)(F)F)cc(NCc2ccc(F)cc2)c1=O	41.9%	26.2%	20.2%	Non-toxic	30.2%	15.3%
O=C(NCc1ccc(F)cc1)c1c(C(F)(F)F)nn(Cc2ccco2)c(=O)c1O	13%			Non-toxic		
CC(C)(C)n1nc(C(F)(F)F)cc(O)c1=O	-11.6%	31.7%	27.2%	Non-toxic	23.1%	18.6%

Structure (SMILES)	inhibition at 10 µM [1]	inhibition at 500 µg/mL (Tobacco mosaic virus [2])	Activity (Tobacco mosaic virus [3])	Activity [4]	Activity (Tobacco mosaic virus [5])	Activity (Tobacco mosaic virus [6])
COC(=O)c1c(C(F)(F)F)nn(-c2ccccc2)c(=O)c1O	-0.75%	15.5%	10.7%	Non-toxic	11.4%	18.9%
O=c1c(O)cc(C(F)(F)F)nn1-c1ccccc1	6.33%	0%	14.8%	Non-toxic	7.6%	0%
COC(=O)c1c(C(F)(F)F)nn(C/C=C/c2ccccc2)c(=O)c1OC	-19.4%	20.3%	29.8%	Non-toxic	22.9%	23.7%
COC(=O)c1c(C(F)(F)F)nn(C(C)(C)C)c(=O)c1OC	-6.5%	0%	6.3%	Non-toxic	5.7%	0%
O=C(NCc1ccc(F)cc1)c1c(C(F)(F)F)nn(CC2CCCO2)c(=O)c1O (stereo unspecified)	-3.02%	0%	0%	Non-toxic	0%	13.2%
COC(=O)c1c(C(F)(F)F)nn(Cc2cccs2)c(=O)c1OC	37%	12.4%	19.5%	Non-toxic	10%	15.1%
COC(=O)c1c(C(F)(F)F)nn(Cc2ccccn2)c(=O)c1OC	20.2%	0%	0%	Non-toxic	15.2%	0%
COC(=O)c1c(C(F)(F)F)nn(-c2ccc(F)cc2)c(=O)c1O	1.3%			Non-toxic		
COC(=O)c1c(C(F)(F)F)nn(Cc2ccc(F)cc2)c(=O)c1OC	13.9%	27.5%	10.3%	Non-toxic	20.2%	11.2%
COC(=O)c1c(C(F)(F)F)nn(-c2ccccc2)c(=O)c1OC	5.9%	20%	12.5%	Non-toxic	19.2%	16.5%
O=C(NCc1ccc(F)cc1)c1c(C(F)(F)F)nn(Cc2cccnc2)c(=O)c1O	7.31%	7.5%	12.8%	Non-toxic	18.9%	18.2%
O=c1c(O)cc(C(F)(F)F)nn1-c1ccc(F)cc1	-11.6%			Non-toxic		
Cn1nc(C(F)(F)F)c(C(=O)NCc2ccc(F)cc2)c(O)c1=O	-3.5%	19.6%	28.4%	Non-toxic	32.8%	25.4%
O=C(NCc1ccc(F)cc1)c1c(C(F)(F)F)nn(-c2ccccc2)c(=O)c1O	27.9%	38.5%	30.2%	Non-toxic	32.6%	36.7%
COC(=O)c1c(C(F)(F)F)nn(-c2ccc(F)cc2)c(=O)c1OC	7.34%	22.5%	18.6%	Non-toxic	11.7%	7.5%
COC(=O)c1c(C(F)(F)F)nn(C)c(=O)c1OC	-4%	25%	26.5%	Non-toxic	20.5%	27.3%
O=C(NCc1ccc(F)cc1)c1c(C(F)(F)F)nn(Cc2ccccn2)c(=O)c1O	2.99%	10%	7.6%	Non-toxic	18.6%	5.2%
